Measured values as given in ChEMBL document CHEMBL1148447, “Structure-activity study on a novel series of macrocyclic inhibitors of the hepatitis C virus NS3 protease leading to the discovery of BILN 2061” (J Med Chem, 2004).

Legend:
[1] = tested on: Hepatitis C virus; assay: Inhibition of hepatitis C virus in a cell based HCV replicon assay.; type: functional, organism-based, Hepacivirus hominis
[2] = Inhibitory concentration against hepatitis C virus NS3 protease; set-up: species or system Hepacivirus hominis
[3] = Half-life period in rats after intravenous administration at 5 mg/kg; type: ADME, organism-based; set-up: dose 5 mg/kg, route intravenous; conditions: rat, in vivo
Outline: (§1)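 Rats received an intravenous bolus of 5 mg/kg in PEG400/water (70:30). Half-life, Vss and plasma clearance were taken from plasma levels. Bioavailability was derived by comparison with oral gavage dosing at 20 mg/kg in the same vehicle.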

[4] = Area under the plasma concentration-time curve in rats after oral administration at 20 mg/kg; type: ADME, organism-based; set-up: dose 20 mg/kg, route oral; conditions: rat
Outline: (§2)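 Rats dosed by oral gavage at 20 mg/kg in PEG400/water (70:30). Cmax and AUC0-∞ were taken from the plasma concentration–time profile.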

[5] = Vss was determined; type: ADME, organism-based; conditions: rat, in vivo; read-out: Vss; outline: as §1
[6] = Maximum plasma concentration in rats after oral administration at 20 mg/kg; type: ADME, organism-based; set-up: dose 20 mg/kg, route oral; conditions: rat; outline: as §2
[7] = tested on: Rattus norvegicus; assay: Plasma clearance after intravenous administration at 5 mg/kg in rats; type: functional; outline: as §1
[8] = tested on: Rattus norvegicus; assay: Bioavailability in rat (dose 5 mg/kg i.v.); type: functional, organism-based; outline: as §1
[9] = Area under the plasma concentration-time curve in rats following oral administration at 20 mg/kg; type: ADME, organism-based; set-up: dose 20 mg/kg, route oral; conditions: rat; outline: as §2
[10] = Maximum plasma concentration in rats following oral administration at 20 mg/kg; type: ADME, organism-based; set-up: dose 20 mg/kg, route oral; conditions: rat; outline: as §2
[11] = Half-life from rat plasma at a single oral dose of 25 mg/kg; type: ADME, organism-based; set-up: dose 25 mg/kg, route oral
[12] = Area under the plasma concentration-time curve in rats after oral administration at 25 mg/kg; type: ADME, organism-based; set-up: dose 25 mg/kg, route oral; conditions: rat, read-out: AUC 0-infinity
[13] = tested on: Rattus norvegicus; assay: Bioavailability from rat plasma at a single oral dose of 25 mg/kg; type: ADME, organism-based; conditions: in vivo

SMILES | EC50 [1] [nM] | IC50 [2] [nM] | also measured
COc1ccc2c(O[C@@H]3C[C@H]4C(=O)N[C@]5(C(=O)O)C[C@H]5/C=C\CCCCC[C@H](NC(=O)OC(C)(C)C)C(=O)N4C3)cc(-n3ccnc3)nc2c1 | 13 | 4.7 | 
COc1ccc2c(O[C@@H]3C[C@H]4C(=O)N[C@]5(C(=O)O)C[C@H]5/C=C\CCCCC[C@H](NC(=O)OC(C)(C)C)C(=O)N4C3)cc(-n3cccc3)nc2c1 | 9.5 | 5.1 | 
CNc1nc(-c2cc(O[C@@H]3C[C@H]4C(=O)N[C@]5(C(=O)O)C[C@H]5/C=C\CCCCC[C@H](NC(=O)OC5CCCC5)C(=O)N4C3)c3ccc(OC)cc3n2)cs1 | 0.8 | 2.5 | 
CNc1nc(-c2cc(O[C@@H]3C[C@H]4C(=O)N[C@]5(C(=O)O)C[C@H]5/C=C\CCCCC[C@H](NC(=O)OC(C)(C)C)C(=O)N4C3)c3ccc(OC)cc3n2)cs1 | 6 | 6.4 | 
COc1ccc2c(O[C@@H]3C[C@H]4C(=O)N[C@]5(C(=O)O)C[C@H]5/C=C\CCCCC[C@H](NC(=O)OC5CCCC5)C(=O)N4C3)cc(-c3csc(N)n3)nc2c1 | 1.6 | 3.5 | 
COc1ccc2c(O[C@@H]3C[C@H]4C(=O)N[C@]5(C(=O)O)C[C@H]5/C=C\CCCCC[C@H](NC(=O)OC5CCC5)C(=O)N4C3)cc(-c3csc(NC(C)=O)n3)nc2c1 | 0.6 | 2.8 | 
C=C[C@@H]1C[C@]1(NC(=O)C1CC(Oc2cc(-c3ccccc3)nc3ccccc23)CN1C(=O)[C@@H](NC(=O)[C@@H](NC(C)=O)c1ccccc1)C(C)C)C(=O)O (single isomer, unassigned) |  | 13 | 
COc1ccc2c(O[C@@H]3C[C@H]4C(=O)N[C@]5(C(=O)O)C[C@H]5/C=C\CCCCC[C@H](NC(=O)OC(C)(C)C)C(=O)N4C3)cc(-c3nnc(C)o3)nc2c1 | 200 | 12 | 
COc1ccc2c(O[C@@H]3C[C@H]4C(=O)N[C@]5(C(=O)O)C[C@H]5/C=C\CCCCC[C@H](NC(=O)OC5CCCC5)C(=O)N4C3)cc(-n3cccn3)nc2c1 | 1.1 | 2.2 | 
C=C[C@@H]1C[C@]1(NC(=O)[C@@H]1C[C@@H](Oc2cc(-c3ccccc3)nc3ccccc23)CN1C(=O)[C@@H](NC(=O)[C@@H](NC(=O)[C@@H](CCC(=O)O)NC(=O)[C@H](CC(=O)O)NC(C)=O)c1ccccc1)C(C)(C)C)C(=O)O | 1900 | 0.5 | 
COc1ccc2c(O[C@@H]3C[C@H]4C(=O)N[C@]5(C(=O)O)C[C@H]5/C=C\CCCCC[C@H](NC(=O)OC(C)(C)C)C(=O)N4C3)ccnc2c1 | 1200 | 24 | 
COc1ccc2c(O[C@@H]3C[C@H]4C(=O)N[C@]5(C(=O)O)C[C@H]5/C=C\CCCCC[C@H](NC(=O)OC(C)(C)C)C(=O)N4C3)cc(-n3cccn3)nc2c1 | 3.9 | 5.5 | 
COc1ccc2c(O[C@@H]3C[C@H]4C(=O)N[C@]5(C(=O)O)C[C@H]5/C=C\CCCCC[C@H](NC(=O)OC5CCCC5)C(=O)N4C3)cc(-n3ccc(C)n3)nc2c1 | 1.2 | 2.2 | 
COc1ccc2c(O[C@@H]3C[C@H]4C(=O)N[C@]5(C(=O)O)C[C@H]5/C=C\CCCCC[C@H](NC(=O)OC5CCCC5)C(=O)N4C3)cc(-c3csc(NC(C)=O)n3)nc2c1 | 0.4 | 2.5 | 
COc1ccc2c(O[C@@H]3C[C@H]4C(=O)N[C@]5(C(=O)O)C[C@H]5/C=C\CCCCC[C@H](NC(=O)OC5CCCC5)C(=O)N4C3)cc(-c3csc(NC(C)C)n3)nc2c1 [CILUPREVIR] |  | 3 | half-life [3]: 78 min; AUC [4]: 12.5 µM·h; Vd [5]: 1 L/kg; Cmax [6]: 2500 nM; C1 [7]: 13 mL/min/kg; bioavailability [8]: 42%
COc1ccc2c(O[C@@H]3C[C@H]4C(=O)N[C@]5(C(=O)O)C[C@H]5/C=C\CCCCC[C@H](NC(=O)OC(C)(C)C)C(=O)N4C3)cc(-n3ccc(C)n3)nc2c1 | 4 | 3 | 
COc1ccc2c(O[C@@H]3C[C@H]4C(=O)N[C@]5(C(=O)O)C[C@H]5/C=C\CCCCC[C@H](NC(=O)OC5CCCC5)C(=O)N4C3)cc(-n3cccc3)nc2c1 | 3.4 | 3.6 | 
COc1ccc2c(O[C@@H]3C[C@H]4C(=O)N[C@]5(C(=O)O)C[C@H]5/C=C\CCCCC[C@H](NC(=O)OC(C)(C)C)C(=O)N4C3)cc(-c3csc(N)n3)nc2c1 | 3.2 | 5.5 | 
CCNc1nc(-c2cc(O[C@@H]3C[C@H]4C(=O)N[C@]5(C(=O)O)C[C@H]5/C=C\CCCCC[C@H](NC(=O)OC5CCCC5)C(=O)N4C3)c3ccc(OC)cc3n2)cs1 | 1 | 2.9 | AUC [9]: 7.2 µM·h; Cmax [10]: 1000 nM
COc1ccc2c(O[C@@H]3C[C@H]4C(=O)N[C@]5(C(=O)O)C[C@H]5/C=C\CCCCC[C@H](NC(=O)OC(C)(C)C)C(=O)N4C3)cc(-c3csc(NC(C)=O)n3)nc2c1 | 4.5 | 4.8 | half-life [3]: 48 min; AUC [4]: 0.3 µM·h; Cmax [10]: 300 nM; bioavailability [8]: 8%
COc1ccc2c(O[C@@H]3C[C@H]4C(=O)N[C@]5(C(=O)O)C[C@H]5/C=C\CCCCC[C@H](NC(=O)OC(C)(C)C)C(=O)N4C3)cc(-c3ccccc3)nc2c1 | 77 | 11 | half-life [11]: 24 min; AUC [12]: 0.2 µM·h; F [13]: 2%
COc1ccc2c(O[C@@H]3C[C@H]4C(=O)N[C@]5(C(=O)O)C[C@H]5/C=C\CCCCC[C@H](NC(=O)N[C@H](C)C(C)(C)C)C(=O)N4C3)cc(-c3csc(NC(C)=O)n3)nc2c1 | 20 | 1.4 | 
COc1ccc2c(O[C@@H]3C[C@H]4C(=O)N[C@]5(C(=O)O)C[C@H]5/C=C\CCCCC[C@H](NC(=O)OC(C)(C)C)C(=O)N4C3)cc(-n3cc(C)cn3)nc2c1 | 20 | 22 | 
C=C[C@@H]1C[C@]1(NC(=O)C1CC(Oc2ccnc3ccccc23)CN1C(=O)[C@@H](NC(=O)[C@@H](NC(C)=O)c1ccccc1)C(C)C)C(=O)O (single isomer, unassigned) |  | 170 | 
COc1ccc2c(O[C@@H]3C[C@H]4C(=O)N[C@]5(C(=O)O)C[C@H]5/C=C\CCCCC[C@H](NC(=O)OC(C)(C)C)C(=O)N4C3)cc(-n3cnc(C)c3)nc2c1 | 39 | 14 | 
